“Also recorded” adds a separate entry of the source. Where two headings read alike, the source gives them in different places. Marks after values point to notes of the source that are not given here.
What was measured:
[1] = cited from earlier work
Study 2 = type: in vivo, human; conditions: for Accumulation ratio: week 3 / week 1, plasma islatravir AUC0–168 h / Accumulation ratio: week 3 / week 1, plasma islatravir Cmax: LS mean difference (90% CI); for AUC(0-t): Plasma islatravir AUC0–168 h; for AUC(0-t) / Cmax: LS mean (95% CI); for Cmax: Plasma islatravir Cmax
How it was run: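 Capsules of 10, 30 or 100 mg were given once weekly for 3 weeks, fasted (6 active, 2 placebo per panel). Plasma was sampled predose to ~168 h after dosing and measured by reversed-phase LC-MS/MS after protein precipitation (LLOQ 1.00 ng/ml). […] Week 3/week 1 ratios are back-transformed with 90% CI.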

SIV [2] = conditions: weekly oral islatravir; cited from earlier work
HIV‐1 = conditions: cited from earlier work
[3] = Study 2 safety and tolerability; type: in vivo, human
How it was run: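 Double-blind, randomized, serial-panel multiple-dose design: 3 panels of 8 (6 active, 2 placebo) took capsules once weekly for 3 weeks, at least 10 days between panels. Assessments were vital signs, 12-lead ECGs, and hematology and blood chemistry at prespecified times. Adverse events were monitored from consent through 21 days after the last dose. Placebo data were pooled. Participants were adults 18–60 y, BMI ≤32 kg/m2, without HIV.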

SIV [4] = conditions: once‐weekly oral islatravir; cited from earlier work
Study 1 [5] = type: in vivo, human
How it was run: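 Fasted single oral-suspension doses, with 30 mg also given after a high-fat breakfast (55.6 g fat, 55 g carbohydrate, 31.1 g protein), 6 active and 2 placebo per panel. Plasma was sampled predose to ~96 h and analysed by protein precipitation and reversed-phase LC-MS/MS (LLOQ 1.00 ng/ml; range 1.00–1000.00 ng/ml). Log-transformed values went into a mixed model (treatment fixed, subject random), giving a fed/fasted geometric mean ratio with 90% CI.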

Study 1 [6] = type: in vivo, human; remark: listed apart in the source
How it was run: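 Double-blind, randomized, alternating-panel single-dose design: 3 panels of 8 (6 active, 2 placebo) received an oral suspension or the vehicle as placebo. Assessments were vital signs, 12-lead ECGs, and hematology and blood chemistry at prespecified times. Adverse events were recorded from consent through 21 days after treatment ended. Placebo recipients were pooled. Participants were adults 18–60 y, BMI ≤32 kg/m2, men or women of nonchildbearing potential.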

Study 1 [7] = type: in vivo, human; conditions: for Intracellular islatravir‐TP AUC0–168 h / Intracellular islatravir‐TP AUC0–∞ / Intracellular islatravir‐TP C168 h / Intracellular islatravir‐TP Cmax: PBMC, LS geometric mean (95% CI)
How it was run: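 PBMCs from healthy adults were collected up to ~336 h after single oral doses, fasted or after a high-fat meal (30 mg). Cells were lysed in methanol-containing solvent, protein-precipitated, and triphosphate was measured by ion-exchange LC-MS/MS (LLOQ 0.50 ng/ml; range 0.50–200.00 ng/ml). Concentrations were carryover-corrected when predose exceeded 5% of Cmax. Results are LS geometric means (95% CI) from a log-scale mixed model; fed/fasted ratios have 90% CI.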

[8] = type: in vivo, human; conditions: for Tmax: human, PBMCs, oral
How it was run: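 Healthy adults took weekly oral capsules (10, 30, 100 mg) for 3 weeks. PBMCs were collected up to ~336 h after the last dose and triphosphate was quantified by ion-exchange LC-MS/MS (LLOQ 0.50 ng/ml). Tmax is observed. […] LS means are given with 95% CI.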

[9] = human, plasma, oral, 100 mg, Study 2, 100 mg once weekly, Week 1
[10] = human, plasma, oral, 100 mg, Study 2, 100 mg once weekly, Week 3
[11] = up to 100 mg once weekly for 3 weeks
[12] = Study 2, 10 mg once weekly, Week 1, LS mean (95% CI)
[13] = Study 2, 10 mg once weekly, Week 3, LS mean (95% CI)
[14] = Study 2, 30 mg once weekly, Week 1, LS mean (95% CI)
[15] = Study 2, 30 mg once weekly, Week 3, LS mean (95% CI)
[16] = Study 2, 100 mg once weekly, Week 1, LS mean (95% CI)
[17] = Study 2, 100 mg once weekly, Week 3, LS mean (95% CI)

Compound: C#C[C@]1(CO)O[C@@H](n2cnc3c(N)nc(F)nc32)C[C@@H]1O [islatravir, 4'‐Ethynyl‐2‐fluoro‐2'‐deoxyadenosine]
- time of peak plasma concentrations postdose ([1]; rhesus macaque, enteral administration): ~ 90 min
- Accumulation ratio: week 3 / week 1, plasma islatravir AUC0–168 h (Study 2; Study 2, 10 mg once weekly): 1.22 (1.08, 1.36) h*μmol/L
- Accumulation ratio: week 3 / week 1, plasma islatravir Cmax (Study 2; Study 2, 10 mg once weekly): 1.25 (0.82, 1.92) nmol/L
- Accumulation ratio: week 3 / week 1, plasma islatravir AUC0–168 h (Study 2; Study 2, 30 mg once weekly): 1.22 (1.09, 1.37) h*μmol/L
- Accumulation ratio: week 3 / week 1, plasma islatravir Cmax (Study 2; Study 2, 30 mg once weekly): 0.99 (0.64, 1.51) nmol/L
- Accumulation ratio: week 3 / week 1, plasma islatravir AUC0–168 h (Study 2; Study 2, 100 mg once weekly): 1.25 (1.11, 1.40) h*μmol/L
- Accumulation ratio: week 3 / week 1, plasma islatravir Cmax (Study 2; Study 2, 100 mg once weekly): 1.26 (0.82, 1.93) nmol/L
- accumulation of islatravir in plasma (Study 2; Study 2, once‐weekly dosing for 3 weeks): little to no accumulation; also recorded: minimal accumulation
- concentration at 48 h (Study 2; human, plasma, oral, 10 mg): < 1 ng/mL
- concentration at 96 h (Study 2; human, plasma, oral, 10 mg): < 1 ng/mL
- half-life (Study 2; human, plasma, oral, 10 mg): 16.5 h
- half-life (Study 2; human, plasma, oral, 30 mg): 74.2 h
- half-life (Study 2; human, plasma, oral, 100 mg): 87.1 h
- AUC(0-t) (Study 2; [9]): 9.62 µM·h
- AUC(0-t) (Study 2; [10]): 12 µM·h
- Cmax (Study 2; [9]): 1470 nM
- Cmax (Study 2; [10]): 1850 nM
- protection from infection (SIV [2]): protected
- tolerability (HIV‐1; phase 1b single dose): generally well‐tolerated
- suppression of HIV‐1 RNA (HIV‐1; single oral doses as low as 0.5 mg, day 7): greater than 1.0 log
- changes in clinical laboratory values, vital signs, or ECG safety parameter values [3]: No clinically meaningful relationships
- intensity of adverse events [3]: mild to moderate
- total nonserious adverse events [3]: 12
- serious adverse events [3, 11]: no serious adverse events
- tolerability [3, 11]: generally well‐tolerated
- duration of declines in SIV RNA (SIV [4]): at least 7 days
- decrease in plasma islatravir Cmax with a high‐fat meal (Study 1 [5]; 30 mg fed vs fasted): 49%
- increase in plasma islatravir AUC0–∞ with a high‐fat meal (Study 1 [5]; 30 mg fed vs fasted): 10%
- food effect on pharmacokinetics (Study 1 [5]; 30 mg with a high‐fat meal): no meaningful food effect
- Tmax (Study 1 [5]; human, plasma, po, median time to maximum plasma concentration (Tmax), fasted state, single oral doses): 0.5 h
- adverse events considered related to islatravir (Study 1 [6]): none
- changes in clinical laboratory values, vital signs, or ECG safety parameter values (Study 1 [6]): No clinically meaningful relationships
- intensity of adverse events (Study 1 [6]): mild to moderate
- total nonserious adverse events (Study 1 [6]): 30
- serious adverse events (Study 1 [6]; single doses up to 400 mg): no serious adverse events
- tolerability (Study 1 [6]; single oral doses up to 400 mg): generally well‐tolerated

Compound: C#C[C@]1(COP(=O)(O)OP(=O)(O)OP(=O)(O)O)O[C@@H](n2cnc3c(N)nc(F)nc32)C[C@@H]1O [islatravir‐TP, 4'‐Ethynyl‐2‐fluoro‐2'‐deoxyadenosine triphosphate]
- intracellular persistence of islatravir‐TP ([1]; preclinically): > 72 h
- effect of food on islatravir‐TP AUC, Cmax, and C168 (Study 1 [7]; 30 mg with a high‐fat meal): largely unchanged; also recorded: did not affect
- posterior probability that the true mean intracellular islatravir‐TP C168 h is greater than 0.53 pmol/10^6 cells (Study 1 [7]; doses of 15 mg and above): greater than 99%
- Intracellular islatravir‐TP AUC0–168 h (Study 1 [7]; single oral 5 mg fasted): 91.6 (73.5–114) h*pmol/10^6cells
- Intracellular islatravir‐TP AUC0–∞ (Study 1 [7]; single oral 5 mg fasted): 162 (120–217) h*pmol/10^6cells
- Intracellular islatravir‐TP C168 h (Study 1 [7]; single oral 5 mg fasted): 0.29 (0.19–0.45) pmol/10^6 cells
- Intracellular islatravir‐TP Cmax (Study 1 [7]; single oral 5 mg fasted): 1.06 (0.83–1.37) pmol/10^6cells
- Intracellular islatravir‐TP AUC0–168 h (Study 1 [7]; single oral 15 mg fasted): 341 (274–425) h*pmol/10^6cells
- Intracellular islatravir‐TP AUC0–∞ (Study 1 [7]; single oral 15 mg fasted): 670 (499–900) h*pmol/10^6cells
- Intracellular islatravir‐TP C168 h (Study 1 [7]; single oral 15 mg fasted): 1.24 (0.80–1.92) pmol/10^6 cells
- Intracellular islatravir‐TP Cmax (Study 1 [7]; single oral 15 mg fasted): 3.65 (2.85–4.69) pmol/10^6cells
- Intracellular islatravir‐TP AUC0–168 h (Study 1 [7]; single oral 30 mg fasted): 871 (700–1080) h*pmol/10^6cells
- Intracellular islatravir‐TP AUC0–∞ (Study 1 [7]; single oral 30 mg fasted): 1420 (1060–1900) h*pmol/10^6cells
- Intracellular islatravir‐TP C168 h (Study 1 [7]; single oral 30 mg fasted): 2.76 (1.78–4.29) pmol/10^6 cells
- Intracellular islatravir‐TP Cmax (Study 1 [7]; single oral 30 mg fasted): 8.21 (6.39–10.50) pmol/10^6cells
- Intracellular islatravir‐TP Cmax (Study 1 [7]; single oral 30 mg fed): 7.85 (6.11–10.1) pmol/10^6cells
- Intracellular islatravir‐TP AUC0–∞ (Study 1 [7]; single oral 30 mg fed, N = 4): 1370 (975–1920) ^g h*pmol/10^6cells
- Intracellular islatravir‐TP AUC0–168 h (Study 1 [7]; single oral 30 mg fed, N = 5): 660 (520–838) ^f h*pmol/10^6cells
- Intracellular islatravir‐TP C168 h (Study 1 [7]; single oral 30 mg fed, N = 5): 2.71 (1.67–4.40) ^f pmol/10^6 cells
- Intracellular islatravir‐TP AUC0–168 h (Study 1 [7]; single oral 100 mg fasted): 1260 (1010–1560) h*pmol/10^6cells
- Intracellular islatravir‐TP AUC0–∞ (Study 1 [7]; single oral 100 mg fasted): 2480 (1850–3330) h*pmol/10^6cells
- Intracellular islatravir‐TP C168 h (Study 1 [7]; single oral 100 mg fasted): 4.79 (3.09–7.43) pmol/10^6 cells
- Intracellular islatravir‐TP Cmax (Study 1 [7]; single oral 100 mg fasted): 13.8 (10.7–17.7) pmol/10^6cells
- Intracellular islatravir‐TP AUC0–168 h (Study 1 [7]; single oral 200 mg fasted): 3100 (2490–3860) h*pmol/10^6cells
- Intracellular islatravir‐TP AUC0–∞ (Study 1 [7]; single oral 200 mg fasted): 5180 (3850–6960) h*pmol/10^6cells
- Intracellular islatravir‐TP C168 h (Study 1 [7]; single oral 200 mg fasted): 7.73 (4.98–12.0) pmol/10^6 cells
- Intracellular islatravir‐TP Cmax (Study 1 [7]; single oral 200 mg fasted): 38.4 (29.9–49.3) pmol/10^6cells
- Intracellular islatravir‐TP AUC0–168 h (Study 1 [7]; single oral 400 mg fasted): 5300 (4260–6580) h*pmol/10^6cells
- Intracellular islatravir‐TP AUC0–∞ (Study 1 [7]; single oral 400 mg fasted): 9320 (6950–12500) h*pmol/10^6cells
- Intracellular islatravir‐TP C168 h (Study 1 [7]; single oral 400 mg fasted): 18.3 (11.8–28.4) pmol/10^6 cells
- Intracellular islatravir‐TP Cmax (Study 1 [7]; single oral 400 mg fasted): 63.6 (49.6–81.6) pmol/10^6cells
- Islatravir‐TP AUC0–168 h [8, 12]: 341 (256, 454) h*pmol/10^6 cells
- Islatravir‐TP Cmax [8, 12]: 3.79 (2.68, 5.34) pmol/10^6 cells
- Islatravir‐TP AUC0–168 h [8, 13]: 476 (357, 634) h*pmol/10^6 cells
- Islatravir‐TP Cmax [8, 13]: 6.38 (4.52, 9.00) pmol/10^6 cells
- Islatravir‐TP AUC0–168 h [8, 14]: 1160 (872, 1550) h*pmol/10^6 cells
- Islatravir‐TP Cmax [8, 14]: 13.2 (9.34, 18.6) pmol/10^6 cells
- Islatravir‐TP AUC0–168 h [8, 15]: 1570 (1180, 2100) h*pmol/10^6 cells
- Islatravir‐TP Cmax [8, 15]: 19.6 (13.9, 27.7) pmol/10^6 cells
- Islatravir‐TP AUC0–168 h [8, 16]: 3150 (2370, 4200) h*pmol/10^6 cells
- Islatravir‐TP C168 [8, 16]: 13.5 (10.4, 17.6) pmol/10^6 cells
- Islatravir‐TP Cmax [8, 16]: 31.3 (22.2, 44.2) pmol/10^6 cells
- Islatravir‐TP AUC0–168 h [8, 17]: 4740 (3560, 6320) h*pmol/10^6 cells
- Islatravir‐TP Cmax [8, 17]: 46.7 (33.1, 65.9) pmol/10^6 cells
- islatravir‐TP C168 h versus pharmacokinetic target ([8]; Study 2, after the first weekly dose at all dose levels, posterior probability calculation): > 0.53 pmol/10^6 cells
- accumulation of intracellular islatravir‐TP ([8]; Study 2, multiple weekly doses of 30 and 100 mg): modest degree of accumulation
- accumulation of intracellular islatravir‐TP ([8]; Study 2, multiple weekly doses of 30 and 100 mg, listed as islatravir‐triphosphate): modest degree
- accumulation of intracellular islatravir‐TP ([8]; Study 2, weekly administration): ~1.5 fold
- Tmax ([8]; 10 mg): 48 h
- Tmax ([8]; 30 mg): 9 h
- Tmax ([8]; 100 mg): 18 h

Reference: article PMC8504818 (Clinical and Translational Science, 2021)
